According to paper PMC7540576 (Chembiochem, 2020):
Non-standard residues stand in square brackets, D forms with d. Residues, ends and D or L forms follow the SMILES beside them. *: point of attachment. Orn(α-tetramethylguanidino) = CN(C)C(=N[C@@H](CCCN)C(=O)*)N(C)C

Legend:
[1] = test system: E. coli BW25113; experiment: Bacterial uptake, peptide quantified by LC-MS; format: cell-based, Escherichia coli BW25113; conditions: high cell counts, 30 min
How it was run: (§1)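 Cultures in 25% MHB2 were grown 4.0±0.25 h after 30-fold dilution, sized by OD600 (1.0 = 1.2×10^9 cfu/mL), pelleted and resuspended to 1.5×10^10 or 1.5×10^9 cfu/mL. Each was mixed 1:1 with medium containing 16 µg/mL peptide and shaken 30 min at 37 °C, with viable counts plated. Peptide in the supernatant (pellets also quantified) was measured by SPE then RP-HPLC-ESI-MS/MS MRM against a cell-free 8 µg/mL control and an on-plate calibration. Uptake was taken as the difference. Triplicate, repeated another day.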

[2] = test system: E. coli BW25113; experiment: Antimicrobial activity; format: cell-based, Escherichia coli BW25113; conditions: broth micro dilution, 25 % MHB2, 7.5×10^6 cfu/mL, 37 °C, 20±2 h, triplicates
How it was run: (§2)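 Broth microdilution in 25% MHB2. Aqueous peptide stock (3 g/L) serially twofold diluted from 128 µg/mL in eight steps. Overnight 25% MHB2 cultures were diluted 30-fold, grown 4 h (37 °C, 200 rpm), and adjusted by McFarland to give a final 7.5×10^6 cfu/mL. Plates were incubated 20±2 h at 37 °C and OD595 read. MIC was the lowest concentration preventing visible growth. Triplicates.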

[3] = test system: A. baumannii ATCC 15308; experiment: Antimicrobial activity; format: cell-based, Acinetobacter baumannii DSM 30008 / ATCC 15308; conditions: for MIC: broth micro dilution, 25 % MHB2, 7.5×10^6 cfu/mL, 37 °C, 20±2 h, triplicates
How it was run: as §2

[4] = test system: Gram‐negatives (E. coli, K. pneumoniae, A. baumannii, P. aeruginosa); experiment: Bacterial uptake, values stated for the Gram-negatives together; format: cell-based; conditions: 30 min
How it was run: as §1

[5] = test system: K. pneumoniae ATCC 10031; experiment: Antimicrobial activity; format: cell-based, Klebsiella pneumoniae DSM 681 / ATCC 10031; conditions: broth micro dilution, 25 % MHB2, 7.5×10^6 cfu/mL, 37 °C, 20±2 h, triplicates
How it was run: as §2

[6] = test system: S. aureus DSM 6247; experiment: Antimicrobial activity; format: cell-based, Staphylococcus aureus DSM 6247; conditions: broth micro dilution, 25 % MHB2, 7.5×10^6 cfu/mL, 37 °C, 20±2 h, triplicates
How it was run: as §2

[7] = test system: E. coli BL21AI; conditions: E. coli BL21AI incubated with 4 mg/L peptide; cited from earlier work
[8] = test system: S. aureus DSM 6247; experiment: Bacterial uptake, peptide quantified by LC-MS; format: cell-based, Staphylococcus aureus DSM 6247; conditions: ∼7.5×10^9 cells/mL, 30 min, relative to cell-free medium, LC-MS MRM (Figure S3)
How it was run: as §1

[9] = test system: P. aeruginosa ATCC 27853; experiment: Antimicrobial activity; format: cell-based, Pseudomonas aeruginosa DSM 1117 / ATCC 27853; conditions: broth micro dilution, 25 % MHB2, 7.5×10^6 cfu/mL, 37 °C, 20±2 h, triplicates
How it was run: as §2

[10] = test system: K. pneumoniae ATCC 10031; experiment: Bacterial uptake, peptide quantified by LC-MS; format: cell-based, Klebsiella pneumoniae DSM 681 / ATCC 10031; conditions: high cell counts, 30 min
How it was run: as §1

[11] = test system: A. baumannii ATCC 15308 ribosomes; experiment: Fluorescence polarization assay, 70S ribosome of A. baumannii; format: binding, Acinetobacter baumannii DSM 30008 / ATCC 15308; conditions: RF1 added at equimolar quantities to the A. baumannii ribosome preparation
How it was run: (§3)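 70S ribosomes came from log-phase cultures (OD600 ~1): bead-mill lysis in HEPES buffer pH 7.6, DNase I/meropenem, clarification, then 165000 g for 17 h. Concentration by A260 (1 AU = 28 pmol/mL). In casein-blocked wells, ribosomes were twofold diluted in 23 steps (12 µmol/L–2.9 pmol/L) with Cf-labeled peptide added at 40 nmol/L, then incubated 90 min at 28 °C in the dark. Polarization read at ex485/em535. K_d came from a variable-slope dose-response fit of ≥2 triplicate experiments on different days.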

[12] = test system: ribosome of S. aureus DSM 6247; experiment: Fluorescence polarization assay, 70S ribosome of S. aureus; format: binding, Staphylococcus aureus DSM 6247; conditions: S. aureus ribosome versus E. coli ribosome
How it was run: as §3

[13] = calculated from reduced quantity in supernatant

| SMILES | Peptide per single cell, on average [1] | Uptake (peptide amount) [1] | Uptake rate [1, 13] | MIC [2] | MIC [3] | Relative peptide quantity in culture supernatants ([4]; high cell counts ∼7.5×10^9 cells/mL, typical value, except for E. coli) | Uptake rates ([4]; low cell counts, Gram-negatives) | MIC [5] | MIC [6] | Peptide per cell [7] | Total quantities determined in supernatants and pellets [8] | MIC [9] | Peptide per single cell, on average [10] | Uptake (peptide amount) [10] | Uptake rate [10, 13] | Effect of recombinant E. coli RF1 on K d [11] | MIC, fold difference E. coli versus A. baumannii ([3]; MIC 4 μg/mL for E. coli and 128 μg/mL for A. baumannii) | K d, fold higher than for E. coli [12] |
| --- | --- | --- | --- | --- | --- | --- | --- | --- | --- | --- | --- | --- | --- | --- | --- | --- | --- | --- |
| CC[C@H](C)[C@H](NC(=O)[C@@H](CCCNC(=N)N)NC(=O)[C@H](CCCNC(=N)N)NC(=O)[C@@H]1CCCN1C(=O)[C@@H]1CCCN1C(=O)[C@H](CCCNC(=N)N)NC(=O)[C@@H]1CCCN1C(=O)[C@H](CCCNC(=N)N)NC(=O)[C@@H]1CCCN1C(=O)[C@H](CC(C)C)NC(=O)[C@H](Cc1ccc(O)cc1)NC(=O)[C@@H]1CCCN1C(=O)[C@@H]1CCCN1C(=O)[C@H](CCCCN)NC(=O)[C@H](CC(=O)O)NC(=O)[C@@H](N)C(C)C)C(=O)N[C@@H](Cc1ccc(O)cc1)C(=O)N[C@@H](CC(N)=O)C(=O)N[C@H](CCCNC(=N)N)C(N)=O [Onc112] (H-VDKPPYLPRPRPPR[dR]IYN[dR]-NH2) | 0.5 fg | 352 ng | ~44% | 8 (3.4) mg/L | 32 (13.4) mg/L | around 75% | below 20% | 2 (0.8) mg/L | 64 (26.8) mg/L | 0.2 fg/cell | around 110% | 64 (26.8) mg/L | 0.3 fg | 208 ng | ~25% |  |  |  |
| CC[C@H](C)[C@H](NC(=O)[C@H](Cc1ccc(O)cc1)NC(=O)[C@@H](NC(=O)[C@@H]1CCCN1C(=O)[C@H](CCCNC(=N)N)NC(=O)[C@H](CC(N)=O)NC(=O)[C@H](CC(N)=O)NC(=O)[C@H](CCCN)N=C(N(C)C)N(C)C)C(C)C)C(=O)N1CCC[C@H]1C(=O)N[C@@H](CCCNC(=N)N)C(=O)N1CCC[C@H]1C(=O)N[C@@H](CCCNC(=N)N)C(=O)N1CCC[C@H]1C(=O)N1CCC[C@H]1C(=O)N[C@@H](Cc1c[nH]cn1)C(=O)N1CCC[C@H]1C(=O)N[C@@H](CCCNC(=N)N)C(=O)N[C@@H](CC(C)C)C(=O)O [Api137] ({Orn(α-tetramethylguanidino)}-NNRPVYIPRPRPPHPRL-OH) |  |  |  | 4 (1.8) mg/L | 128 (56) mg/L |  |  | 2 (0.9) mg/L | >128 (>56) mg/L |  |  | >128 (>56) mg/L |  |  |  | did not affect | 32 fold | 34 fold |
